Columns and labels:
[1] = system: MCF7; experiment: Antiproliferative activity against human MCF7 cells after 72 hrs by MTT reduction assay; assay type: functional, cell-based; settings: MCF7, 72 h
Outline: (§1)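 MTT reduction assay; adherent lines left to adhere overnight, suspension lines (HL-60, K562) seeded on the day. […] Incubation was 72 h at 37°C, with MTT added for the last 4 h. OD read at 545 nm (reference 690 nm). IC50 from 100(A0-A)/A0=50; means ± SD of 3 independent experiments.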

[2] = system: HeLa; experiment: Antiproliferative activity against human HeLa cells after 72 hrs by MTT reduction assay; assay type: functional, cell-based; outline: as §1
[3] = system: B16-F1; experiment: Antiproliferative activity against mouse B16-F1 cells after 72 hrs by MTT reduction assay; assay type: functional, cell-based; settings: B16-F1, 72 h; outline: as §1
[4] = system: K562; experiment: Antiproliferative activity against human K562 cells after 72 hrs by MTT reduction assay; assay type: functional, cell-based; settings: K562, 72 h; outline: as §1
[5] = system: HL-60; experiment: Antiproliferative activity against human HL60 cells after 72 hrs by MTT reduction assay; assay type: functional, cell-based; settings: HL-60, 72 h; outline: as §1
[6] = Antiproliferative activity against human FM3 cells after 72 hrs by MTT reduction assay; assay type: functional, cell-based; outline: as §1
[7] = system: HCT-116; experiment: Antiproliferative activity against human HCT116 cells after 72 hrs by MTT reduction assay; assay type: functional, cell-based; settings: HCT-116, 72 h
Outline: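 MTT reduction assay; adherent lines left to adhere overnight, suspension lines (HL-60, K562) seeded on the day. Incubation was 72 h at 37°C, with MTT added for the last 4 h.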

[8] = system: SK-BR-3; experiment: Antiproliferative activity against human SKBR3 cells after 72 hrs by MTT reduction assay; assay type: functional, cell-based; settings: SK-BR-3, 72 h; outline: as §1
[9] = system: B16-F1; experiment: Induction of apoptosis in mouse B16-F1 cells assessed as late apoptotic cells at 25 ug/ml after 72 hrs by propidium iodide staining-based flow cytometric method (reference value: 1.4%); assay type: functional
[10] = system: B16-F1; experiment: Induction of apoptosis in mouse B16-F1 cells assessed as early apoptotic cells at 25 ug/ml after 72 hrs by propidium iodide staining-based flow cytometric method (reference value: 0.4%); assay type: functional
[11] = system: PBMC; experiment: Induction of apoptosis in human PBMC assessed as necrotic cells at 25 ug/ml after 24 hrs by propidium iodide staining-based flow cytometric method (reference value: 1%); assay type: cell-based
[12] = system: B16-F1; experiment: Induction of apoptosis in mouse B16-F1 cells assessed as late apoptotic cells at 25 ug/ml after 48 hrs by propidium iodide staining-based flow cytometric method (reference value: 0.5%); assay type: functional
[13] = system: B16-F1; experiment: Induction of apoptosis in mouse B16-F1 cells assessed as early apoptotic cells at 25 ug/ml after 24 hrs by propidium iodide staining-based flow cytometric method (reference value: 0.5%); assay type: functional
[14] = system: PBMC; experiment: Induction of apoptosis in human PBMC assessed as late apoptotic cells at 25 ug/ml after 24 hrs by propidium iodide staining-based flow cytometric method (reference value: 0.6%); assay type: cell-based
[15] = system: B16-F1; experiment: Induction of apoptosis in mouse B16-F1 cells assessed as necrotic cells at 25 ug/ml after 24 hrs by propidium iodide staining-based flow cytometric method (reference value: 0.4%); assay type: functional
[16] = system: B16-F1; experiment: Induction of apoptosis in mouse B16-F1 cells assessed as early apoptotic cells at 25 ug/ml after 48 hrs by propidium iodide staining-based flow cytometric method (reference value: 0.2%); assay type: functional
[17] = system: PBMC; experiment: Induction of apoptosis in human PBMC assessed as early apoptotic cells at 25 ug/ml after 24 hrs by propidium iodide staining-based flow cytometric method (reference value: 0.1%); assay type: cell-based
[18] = system: B16-F1; experiment: Induction of apoptosis in mouse B16-F1 cells assessed as necrotic cells at 25 ug/ml after 48 hrs by propidium iodide staining-based flow cytometric method (reference value: 1%); assay type: functional
[19] = system: B16-F1; experiment: Induction of apoptosis in mouse B16-F1 cells assessed as late apoptotic cells at 25 ug/ml after 24 hrs by propidium iodide staining-based flow cytometric method (reference value: 0.9%); assay type: functional
[20] = system: PBMC; experiment: Induction of apoptosis in human PBMC at 2 ug/ml after 24 hrs by propidium iodide staining-based flow cytometric method; assay type: cell-based

IC50 [1] | IC50 [2] | IC50 [3] | IC50 [4] | IC50 [5] | IC50 [7] | IC50 [8] | Structure (SMILES) | IC50 [6] | Activity [9] | Activity [10] | Activity [11] | Activity [12] | Activity [13] | Activity [14] | Activity [15] | Activity [16] | Activity [17] | Activity [18] | Activity [19] | Activity [20]
21.3 µM | 19.5 µM | 39.1 µM | 18 µM | 9.83 µM | 26.7 µM | 9.02 µM | C/C=C1/[C@H](O[C@@H]2O[C@H](CO)[C@@H](O)[C@H](O)[C@H]2O)OC=C(C(=O)OC)[C@H]1CC(=O)OCCC(C)C (stereo in doubt) | 27.7 µM |  |  |  |  |  |  |  |  |  |  |  | 
 | 0.221 µM | 0.23 µM | 0.018 µM | 0.017 µM |  | 0.202 µM | COc1cccc2c1C(=O)c1c(O)c3c(c(O)c1C2=O)C[C@@](O)(C(=O)CO)C[C@@H]3O[C@H]1C[C@H](N)[C@H](O)[C@H](C)O1 [DOXORUBICIN] | 0.217 µM | 8.1% | 71.5% | 46.2% | 2% | 23.4% | 4.6% | 1.1% | 57.5% | 0% | 0.9% | 1.5% | 
> 50 µM | > 50 µM | > 50 µM | > 50 µM | > 50 µM | > 50 µM | > 50 µM | C/C=C1/[C@H](O[C@@H]2O[C@H](CO)[C@@H](O)[C@H](O)[C@H]2O)OC=C(C(=O)O)[C@H]1CC(=O)O | > 50 µM |  |  |  |  |  |  |  |  |  |  |  | 
9.66 µM | 17 µM | 34 µM | 7 µM | 8 µM | 21 µM | 3.81 µM | C/C=C1/[C@H](O[C@@H]2O[C@H](COC(C)=O)[C@@H](OC(C)=O)[C@H](OC(C)=O)[C@H]2OC(C)=O)OC=C(C(=O)OC)[C@H]1CC(=O)OCCCCCCCCCCCCCCCC | 27 µM |  |  |  |  |  |  |  |  |  |  |  | 
5 µM | 5.6 µM | 5.04 µM | 0.85 µM | 0.48 µM | 13.7 µM | 2 µM | C/C=C1/[C@H](O[C@@H]2O[C@H](CO)[C@@H](O)[C@H](O)[C@H]2O)OC=C(C(=O)OC)[C@H]1CC(=O)OCCC1CCCCC1 (stereo in doubt) | 9.33 µM |  |  |  |  |  |  |  |  |  |  |  | > 30%
18.7 µM | 21 µM | 43 µM | 16 µM | 10 µM | 26 µM | 11.5 µM | C/C=C1/[C@H](O[C@@H]2O[C@H](COC(C)=O)[C@@H](OC(C)=O)[C@H](OC(C)=O)[C@H]2OC(C)=O)OC=C(C(=O)OC)[C@H]1CC(=O)OCCc1ccccc1 (stereo in doubt) | 29.3 µM |  |  |  |  |  |  |  |  |  |  |  | 
19.3 µM | 18.5 µM | 41 µM | 20 µM | 10.3 µM | 25.3 µM | 11 µM | C/C=C1/[C@H](O[C@@H]2O[C@H](CO)[C@@H](O)[C@H](O)[C@H]2O)OC=C(C(=O)OC)[C@H]1CC(=O)OCCc1ccccc1 (stereo in doubt) | 28 µM |  |  |  |  |  |  |  |  |  |  |  | 
15 µM | 17.5 µM | 44 µM | 8.5 µM | 10.7 µM | 25.7 µM | 6.6 µM | C/C=C1/[C@H](O[C@@H]2O[C@H](COC(C)=O)[C@@H](OC(C)=O)[C@H](OC(C)=O)[C@H]2OC(C)=O)OC=C(C(=O)OC)[C@H]1CC(=O)OCCC (stereo in doubt) | 29 µM |  |  |  |  |  |  |  |  |  |  |  | 

Reference: ChEMBL document CHEMBL4130342, “New semi-synthetic analogs of oleuropein show improved anticancer activity in vitro and in vivo” (Eur J Med Chem, 2017)
